Measured values as given in ChEMBL document CHEMBL1141591, “Lipophilic modifications to dinucleoside polyphosphates and nucleotides that confer antagonist properties at the platelet P2Y12 receptor” (J Med Chem, 2008).
Calls of active or inactive are those of the source. No cut-off for these calls is given here.

Assays:
[1] = target: P2Y purinoceptor 12 (Homo sapiens) (UniProt Q9H244); assay: Antagonist activity at P2Y12 receptor assessed as inhibition of ADP-induced human platelet aggregation by washed platelet assay at 100 uM; format: functional
Summary of the method: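 Blood from healthy volunteers was anticoagulated with ACD and spun at 180g for 15 min to give PRP. Platelets were washed three times in HEPES-buffered saline, pH 7.4, with 0.2% BSA and 5 µM PGI2, then resuspended with 0.25 U/mL apyrase. The suspension held 1 mg/mL fibrinogen at 37 °C, stirred at 1000 rpm. Compound (usually 1 nM–100 µM) was added for 2 min, then ADP at EC90 (usually 1–10 µM). Optical aggregation was recorded for 8 min. IC50 came from a four-parameter logistic fit.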

P2Y purinoceptor 1 = P2Y purinoceptor 1 (Homo sapiens, UniProt P47900); assay: Agonist activity at human recombinant P2Y1 receptor expressed in human 1321 cells at 100 uM by calcium mobilization assay; format: functional, cell-based
Summary of the method: (§1)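 1321N1 human astrocytoma cells expressing the recombinant receptor were loaded with Fluo-3 AM (2.5 µM final) for 60 min at 25 °C. Assay buffer: KCl 10, NaCl 118, CaCl2 2.5, MgCl2 1, HEPES 20, glucose 10 mM, pH 7.4. Cells were washed and then stimulated with compound. Intracellular calcium was read as the change in fluorescence (FLIPR). Values are EC50 in µM. SR means 5–20% of maximal response at the top concentration, usually 100 µM. NR means no response.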

P2Y purinoceptor 2 [2] = target: T1, P2Y purinoceptor 2 (Homo sapiens, UniProt P41231); assay: Agonist activity at P2Y2 receptor expressed in human 1321 cells at 100 uM by calcium mobilization assay; format: functional, cell-based; summary of the method: as §1
P2Y purinoceptor 2 [3] = target: T1, P2Y purinoceptor 2; assay: Agonist activity at P2Y2 receptor expressed in human 1321 cells by calcium mobilization assay; format: functional, cell-based
P2Y purinoceptor 6 = P2Y purinoceptor 6 (Homo sapiens, UniProt Q15077); assay: Agonist activity at P2Y6 receptor expressed in human 1321 cells at 100 uM by calcium mobilization assay; format: functional, cell-based; summary of the method: as §1
Chain of P2Y purinoceptor 6 (Q15077 whole entry): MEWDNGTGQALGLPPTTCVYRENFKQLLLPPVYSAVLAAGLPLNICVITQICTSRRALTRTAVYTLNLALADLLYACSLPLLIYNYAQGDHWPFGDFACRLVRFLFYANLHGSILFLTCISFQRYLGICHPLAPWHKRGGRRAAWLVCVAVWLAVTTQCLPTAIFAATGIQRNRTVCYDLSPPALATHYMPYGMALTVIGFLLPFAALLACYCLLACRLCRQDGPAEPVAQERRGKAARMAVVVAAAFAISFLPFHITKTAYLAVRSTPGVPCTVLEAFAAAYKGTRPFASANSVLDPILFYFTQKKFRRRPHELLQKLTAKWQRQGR

T1 sequence (P41231 whole entry): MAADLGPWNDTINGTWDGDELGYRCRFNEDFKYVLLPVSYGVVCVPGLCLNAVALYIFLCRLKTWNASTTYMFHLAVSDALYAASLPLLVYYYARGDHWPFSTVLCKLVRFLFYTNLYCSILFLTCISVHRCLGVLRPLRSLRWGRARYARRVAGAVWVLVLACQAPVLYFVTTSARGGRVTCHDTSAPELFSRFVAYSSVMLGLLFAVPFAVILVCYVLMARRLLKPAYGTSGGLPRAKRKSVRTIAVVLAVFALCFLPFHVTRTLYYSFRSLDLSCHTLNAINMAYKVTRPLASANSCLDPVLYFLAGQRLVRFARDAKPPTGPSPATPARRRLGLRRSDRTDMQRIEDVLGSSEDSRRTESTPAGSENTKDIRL
Chain of P2Y purinoceptor 1 (P47900 whole entry): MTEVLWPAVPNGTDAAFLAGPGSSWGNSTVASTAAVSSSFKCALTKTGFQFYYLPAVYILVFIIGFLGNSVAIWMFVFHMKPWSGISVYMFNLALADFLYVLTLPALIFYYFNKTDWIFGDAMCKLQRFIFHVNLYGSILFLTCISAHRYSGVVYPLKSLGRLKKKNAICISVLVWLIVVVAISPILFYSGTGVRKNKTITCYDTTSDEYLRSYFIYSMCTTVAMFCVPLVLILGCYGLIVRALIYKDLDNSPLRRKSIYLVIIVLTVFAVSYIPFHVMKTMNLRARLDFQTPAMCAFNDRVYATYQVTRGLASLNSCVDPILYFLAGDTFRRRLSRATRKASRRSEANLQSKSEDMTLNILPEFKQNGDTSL
Chain of P2Y purinoceptor 12 (Homo sapiens) (Q9H244 whole entry): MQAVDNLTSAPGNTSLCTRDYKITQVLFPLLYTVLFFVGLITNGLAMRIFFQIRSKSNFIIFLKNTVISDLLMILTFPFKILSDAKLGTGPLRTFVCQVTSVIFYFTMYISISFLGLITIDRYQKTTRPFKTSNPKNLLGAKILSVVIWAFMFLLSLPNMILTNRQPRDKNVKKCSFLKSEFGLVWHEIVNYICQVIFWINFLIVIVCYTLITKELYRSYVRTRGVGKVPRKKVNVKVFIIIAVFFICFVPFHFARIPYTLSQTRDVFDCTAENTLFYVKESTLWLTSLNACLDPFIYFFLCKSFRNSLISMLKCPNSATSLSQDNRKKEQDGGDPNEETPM

| Compound | Activity [1] | Activity (P2Y purinoceptor 1) | Activity (P2Y purinoceptor 2 [2]) | EC50 (P2Y purinoceptor 2 [3]) | Activity (P2Y purinoceptor 6) | inhibition [1] |
| --- | --- | --- | --- | --- | --- | --- |
| O=C(Nc1ccc(F)cc1)Nc1ccn([C@@H]2O[C@H](COP(=O)(O)O)C(O)C2O)c(=O)n1 (single isomer, unassigned) | inactive | – | – | – | – | – |
| O=C(Nc1ccc(F)cc1)Nc1ccn([C@@H]2O[C@H](COP(=O)(O)OP(=O)(O)OP(=O)(O)OP(=O)(O)OC[C@@H]3O[C@H](n4ccc(=O)[nH]c4=O)[C@@H](O)[C@H]3O)[C@H]3O[C@@H](Cc4ccccc4)O[C@H]32)c(=O)n1 | – | inactive | > 5% | – | – | – |
| O=c1ccn([C@@H]2O[C@H](COP(=O)(O)OP(=O)(O)OP(=O)(O)OP(=O)(O)OC[C@@H]3O[C@H](n4ccc(=O)[nH]c4=O)[C@@H](O)[C@H]3O)[C@@H]3OC(Cc4ccccc4)O[C@H]32)c(=O)[nH]1 (stereo not given in full) | – | inactive | – | 94 nM | > 5% | – |
| Nc1ccn([C@@H]2O[C@H](COP(=O)(O)OP(=O)(O)OP(=O)(O)OP(=O)(O)OC[C@@H]3O[C@H](n4ccc(=O)[nH]c4=O)[C@H]4OC(Cc5ccccc5)O[C@H]43)[C@H]3OC(Cc4ccccc4)O[C@H]32)c(=O)n1 (stereo not given in full) | – | inactive | inactive | – | inactive | – |
| Nc1ccn([C@@H]2O[C@H](COP(=O)(O)O)[C@H]3O[C@@H](Cc4ccccc4)O[C@H]32)c(=O)n1 | inactive | inactive | inactive | – | inactive | – |
| O=c1ccn([C@@H]2O[C@H](COP(=O)(O)OP(=O)(O)OP(=O)(O)OP(=O)(O)OC[C@@H]3O[C@H](n4ccc(=O)[nH]c4=O)[C@@H](O)[C@H]3O)[C@H]3OC(/C=C/c4ccccc4)O[C@H]32)c(=O)[nH]1 (stereo in doubt; 24) | – | inactive | – | 155 nM | – | – |
| CCCCCCCC1O[C@@H]2[C@H](O1)[C@@H](COP(=O)(O)OP(=O)(O)OP(=O)(O)OP(=O)(O)OC[C@@H]1O[C@H](n3ccc(=O)[nH]c3=O)[C@H]3OC(CCCCCCC)O[C@H]31)O[C@H]2n1ccc(=O)[nH]c1=O (stereo not given in full) | – | inactive | – | – | inactive | – |
| O=C(Nc1ccc(F)cc1)Nc1ccn([C@@H]2O[C@H](COP(=O)(O)OP(=O)(O)OP(=O)(O)OP(=O)(O)OC[C@@H]3O[C@H](n4ccc(=O)[nH]c4=O)[C@H]4O[C@@H](Cc5ccccc5)O[C@H]43)[C@@H](O)[C@H]2O)c(=O)n1 | – | inactive | inactive | – | – | – |
| Nc1ncnc2c1ncn2[C@@H]1O[C@H](COP(=O)(O)OP(=O)(O)OP(=O)(O)OP(=O)(O)OC[C@@H]2O[C@H](n3cnc4c(N)ncnc43)[C@@H](O)[C@H]2O)[C@H]2OC(Cc3ccccc3)O[C@H]21 (stereo not given in full) | – | inactive | – | 52 nM | inactive | – |
| O=c1ccn([C@@H]2O[C@H](COP(=O)(O)OP(=O)(O)OP(=O)(O)OP(=O)(O)OC[C@@H]3O[C@H](n4ccc(=O)[nH]c4=O)[C@@H](O)[C@H]3O)[C@H]3OC(C#Cc4ccccc4)O[C@H]32)c(=O)[nH]1 (stereo in doubt; 26) | – | inactive | – | 68 nM | – | – |
| Nc1ccn([C@@H]2O[C@H](COP(=O)(O)OP(=O)(O)OP(=O)(O)OP(=O)(O)OC[C@@H]3O[C@H](n4ccc(=O)[nH]c4=O)[C@H]4OC(Cc5ccccc5)O[C@H]43)[C@@H](O)[C@H]2O)c(=O)n1 (stereo not given in full) | – | inactive | inactive | – | inactive | 46% |
| O=C(O[C@@H]1[C@H](OC(=O)c2ccccc2)[C@@H](n2ccc(=O)[nH]c2=O)O[C@H]1COP(=O)(O)OP(=O)(O)OP(=O)(O)OP(=O)(O)OC[C@H]1O[C@@H](n2ccc(=O)[nH]c2=O)[C@H](OC(=O)c2ccccc2)[C@@H]1OC(=O)c1ccccc1)c1ccccc1 | – | inactive | inactive | – | inactive | 52% |
| CNc1ccccc1C(=O)O[C@H]1[C@@H](O)[C@H](n2ccc(=O)[nH]c2=O)O[C@@H]1COP(=O)(O)OP(=O)(O)OP(=O)(O)OP(=O)(O)OC[C@@H]1O[C@H](n2ccc(=O)[nH]c2=O)[C@@H](OC(=O)c2ccccc2NC)[C@H]1O | – | inactive | – | 5470 nM | > 5% | – |
| O=C(Nc1ccccc1)Nc1ncnc2c1ncn2[C@@H]1O[C@H](COP(=O)(O)OP(=O)(O)OP(=O)(O)OP(=O)(O)OC[C@@H]2O[C@H](n3cnc4c(NC(=O)Nc5ccccc5)ncnc43)[C@H]3O[C@@H](Cc4ccccc4)O[C@H]32)[C@H]2O[C@@H](Cc3ccccc3)O[C@H]21 | – | inactive | inactive | – | – | – |
| O=C(Nc1ccccc1)Nc1ncnc2c1ncn2[C@@H]1O[C@H](COP(=O)(O)OP(=O)(O)O)[C@H]2O[C@@H](Cc3ccccc3)O[C@H]21 | – | > 5% | – | 13900 nM | > 5% | – |
| O=C(Nc1ccc(F)cc1)Nc1ccn([C@@H]2O[C@H](COP(=O)(O)OP(=O)(O)OP(=O)(O)OP(=O)(O)OC[C@@H]3O[C@H](n4ccc(=O)[nH]c4=O)[C@H]4O[C@@H](Cc5ccccc5)O[C@H]43)[C@H]3O[C@@H](Cc4ccccc4)O[C@H]32)c(=O)n1 | – | inactive | inactive | – | inactive | – |
| Nc1ncnc2c1ncn2[C@@H]1O[C@H](COP(=O)(O)OP(=O)(O)OP(=O)(O)O)[C@@H](O)[C@H]1O | – | – | – | – | – | 63% |
| O=C(Nc1ccc(F)cc1)Nc1ccn([C@@H]2O[C@H](COP(=O)(O)O)[C@H]3O[C@@H](Cc4ccccc4)O[C@H]32)c(=O)n1 | – | inactive | inactive | – | inactive | – |
| CCCCCCCC1O[C@@H]2[C@H](O1)[C@@H](COP(=O)(O)OP(=O)(O)OP(=O)(O)OP(=O)(O)OC[C@@H]1O[C@H](n3ccc(=O)[nH]c3=O)[C@@H](O)[C@H]1O)O[C@H]2n1ccc(=O)[nH]c1=O (stereo not given in full) | – | inactive | – | 147 nM | > 5% | – |
| O=c1ccn([C@@H]2O[C@H](COP(=O)(O)OP(=O)(O)OP(=O)(O)OP(=O)(O)OC[C@@H]3O[C@H](n4ccc(=O)[nH]c4=O)[C@@H](O)[C@H]3O)[C@@H]3OC(c4ccccc4)O[C@H]32)c(=O)[nH]1 (stereo not given in full) | – | inactive | – | 192 nM | > 5% | – |
| O=c1ccn([C@@H]2O[C@H](COP(=O)(O)OP(=O)(O)OP(=O)(O)OP(=O)(O)OC[C@@H]3O[C@H](n4ccc(=O)[nH]c4=O)[C@H]4OC(c5ccccc5)O[C@H]43)[C@H]3OC(c4ccccc4)O[C@H]32)c(=O)[nH]1 (stereo not given in full) | – | inactive | – | 3070 nM | inactive | – |
| Nc1ncnc2c1ncn2[C@@H]1O[C@H](COP(=O)(O)OP(=O)(O)OP(=O)(O)OP(=O)(O)OC[C@@H]2O[C@H](n3cnc4c(N)ncnc43)[C@H]3OC(Cc4ccccc4)O[C@H]32)[C@H]2OC(Cc3ccccc3)O[C@H]21 (stereo not given in full) | – | inactive | > 5% | – | inactive | – |
| O=c1ccn([C@@H]2O[C@H](COP(=O)(O)OP(=O)(O)OP(=O)(O)OC[C@@H]3O[C@H](n4ccc(=O)[nH]c4=O)[C@H]4OC(Cc5ccccc5)O[C@H]43)[C@H]3OC(Cc4ccccc4)O[C@H]32)c(=O)[nH]1 (stereo not given in full) | – | inactive | inactive | – | inactive | – |
| O=c1ccn([C@@H]2O[C@H](COP(=O)(O)OP(=O)(O)OP(=O)(O)OP(=O)(O)OC[C@@H]3O[C@H](n4ccc(=O)[nH]c4=O)[C@H]4OC(/C=C/c5ccccc5)O[C@H]43)[C@H]3OC(/C=C/c4ccccc4)O[C@H]32)c(=O)[nH]1 (stereo in doubt; 25) | – | inactive | inactive | – | > 5% | – |
